Among the data in PubChem BioAssay are viability, differential viability (reversal) and inhibition values, retold here.

Active and inactive are the calls of the source.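 How the source made its calls, unless noted: active means viability at or under a set limit in both replicates, limit being median viability minus 3 SD (cut at about 48% in these data, passing the limit was not always enough); inconclusive means at or under the limit in just one replicate; inactive means at or above the limit in both replicates.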

Assay [1] is described as follows: reduced viability of SK-BR-3 breast cancer cells – cell-based, 24 h, human, pilot screen (AID 572;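 active means viability at or below 10% of carrier control in both of two separate runs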;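 further: compound exposure lasted between 18 and 24 h rather than exactly 24 h; 100% = carrier-treated control wells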). The note with it: SK-BR-3 viability, CellTiter-Glo luminescence, at 10 µM, stronger effect = lower value. For orientation: Cellular ATP, detected with luciferase, serves as a proxy for viable cell number.
Assay [2] is described as follows: HUVEC growth inhibition – cell-based, human, primary screen (AID 575;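 active means viability at or below 30% in both replicate assays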;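 further: 100% = median of untreated cell wells with 0.1% DMSO on each plate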). The note with it: HUVEC proliferation, CellTiter-Glo luminescence, 72 h; at 10 µM; stronger effect = lower value. In a few lines: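 Test system: HUVEC primary cells. Quantity: 1250 endothelial cells in each well. Dosing: single-point 10 µM, DMSO 0.1% final. Incubation: 72 h treatment at 37 °C. Measured by: CTG luminescence. Control set: DMSO cell controls and MePR drug controls. Plate: collagen-coated 384-well format.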

A short description of assay [3]: H69AR cell proliferation blockers – human, duplicate replicates, primary screen (AID 580).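 Further: 100% = mean luminescence of untreated wells and 0% = no signal.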 The following applies: H69AR lung tumor cells viability, ATP luminescence, 72 h; at 10 µM; stronger effect = lower value.
The nature of assay [4]: MRP1 drug-resistance reversers in H69AR cells – cell-based, doxorubicin co-treatment, pilot screen (AID 601;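 active means viability loss from added drug above about 55%, and viability with drug at most 40%, in both replicates, limit read from the data, passing the limit was not always enough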). The following applies: CellTiter-Glo, 72 h, at 10 µM; for differential viability (reversal): stronger effect = higher value.
Assay [5] can be described thus: yeast transport mutant growth inhibition pilot in 384-well plates, post-Golgi transport modulator project (AID 636; in the data active means inhibition above about 31%). The note with it: absorbance 615 nm, about 18 h, stronger effect = higher value.
Assay [6] can be described thus: growth suppression of yeast trafficking mutant, preliminary HTS, modulators of trafficking downstream of Golgi apparatus project, 1536-format plate, OD 615 nm (AID 637; in the data active means inhibition above about 30%). The note with it: yeast transport mutant growth, absorbance 615 nm, 18 h; stronger effect = higher value.
Where [7] appears, read: H69AR cells + 2 uM doxorubicin, measured here: viability with 2 uM doxorubicin, stronger effect = lower value.
Where [8] appears, read: H69AR cells, compound alone cytotoxicity.

As to `COC(=O)Nc1sccc1C(=O)Nc1sccc1C(=O)OC`, the viability (commonly a read-out of living cells in per cent, often relative to untreated cells) was 62% (inactive) in assay [1]; 88.5% (inactive) in assay [2]; 52.2% (inactive) in assay [3]; 66% in assay [4] (setting [7]); 52.2% in assay [4] (setting [8]). For the same compound, in assay [4] (H69AR cells + 2 uM doxorubicin), the differential viability (reversal) was -13.8% (inactive). In addition, the inhibition (in general, the drop in the measured response relative to a control, in per cent) in assay [5] was 2.47% (inactive); in assay [6], -2.36% (inactive).

As for `CC1C/C=C/C=C/C=C/C=C/C(O[C@@H]2O[C@H](C)[C@@H](O)[C@H](N)[C@@H]2O)CC2OC(O)(CC(O)CC3OC3/C=C/C(=O)O1)CC(O)C2C(=O)O` (stereo partly specified), the viability in assay [1] was 121% (inactive); in assay [2] it was 99.7% (inactive); in assay [3], 92.3% (inactive); in assay [4] (setting [7]), 84.1%; in assay [4] (setting [8]), 92.3%. Moreover, the differential viability (reversal) in assay [4] (H69AR cells + 2 uM doxorubicin) is 8.26% (inactive). For the same compound, the inhibition is 2.6% (inactive) in assay [5] and -2.67% (inactive) in assay [6].

`Cc1cc(C)cc(C(=O)N2CCC(C(N)=O)CC2)c1`: the viability was 91% (inactive) in assay [1]; 105% (inactive) in assay [2]; 97.2% (inactive) in assay [3]; 87.5% in assay [4] (setting [7]); 97.2% in assay [4] (setting [8]). In addition, in assay [4] (H69AR cells + 2 uM doxorubicin), the differential viability (reversal) is 9.71% (inactive). Also, the results for the inhibition in assay [5] and in assay [6] were -8.78% (inactive) and 0% (inactive), respectively.

Regarding `COc1ccc(CN(Cc2cc3cc4c(cc3[nH]c2=O)OCO4)C(=O)NC2CCCCC2)cc1`, the viability in assay [1] was 85% (inactive); in assay [2], 63.9% (inactive); in assay [3], 96.9% (inactive); in assay [4] (setting [7]) it was 96%; in assay [4] (setting [8]) it was 96.9%. The differential viability (reversal) in assay [4] (H69AR cells + 2 uM doxorubicin) is 0.835% (inactive). For the same compound, the inhibition in assay [5] was 1.22% (inactive); in assay [6], -1.27% (inactive).

As to `CCCCn1cnc2c1c(=O)n(C)c(=O)n2C`, the viability was 77% (inactive) in assay [1]; 100% (inactive) in assay [2]; 100% (inactive) in assay [3]; 89% in assay [4] (setting [7]); 100% in assay [4] (setting [8]). Moreover, the differential viability (reversal) in assay [4] (H69AR cells + 2 uM doxorubicin) is 11.1% (inactive). Further, the inhibition is 3.24% (inactive) in assay [5] and 0.18% (inactive) in assay [6].

`CC(=O)c1ccccc1NS(=O)(=O)c1c(C)nn(-c2ccccc2)c1C`: the viability was 99% (inactive) in assay [1]; 77.6% (inactive) in assay [2]; 88.3% (inactive) in assay [3]; 93.3% in assay [4] (setting [7]); 88.3% in assay [4] (setting [8]). Further, the differential viability (reversal) in assay [4] (H69AR cells + 2 uM doxorubicin) is -5% (inactive). The inhibition is -3.11% (inactive) in assay [5] and -4.55% (inactive) in assay [6].

As to `Cc1ccc(-c2nc3cc(NC(=O)C(C)C)ccc3o2)cc1C`, the viability in assay [1] is 80% (inactive); in assay [2], 51.8% (inactive); in assay [3], 72.9% (inactive); in assay [4] (setting [7]), 69.9%; in assay [4] (setting [8]), 72.9%. Also, the differential viability (reversal) in assay [4] (H69AR cells + 2 uM doxorubicin) is 2.97% (inactive). The inhibition in assay [5] was -4.66% (inactive); in assay [6], -8.55% (inactive).

Regarding `COC(=O)Cc1cc(=O)n(-c2ccccc2)[nH]1`, the viability in assay [1] was 95% (inactive); in assay [2] it was 91.2% (inactive); in assay [3], 87.9% (inactive); in assay [4] (setting [7]), 88.4%; in assay [4] (setting [8]), 87.9%. The differential viability (reversal) in assay [4] (H69AR cells + 2 uM doxorubicin) was -0.48% (inactive). In addition, the inhibition is -9.45% (inactive) in assay [5] and 0.73% (inactive) in assay [6].

As for `O=C(c1csc2ccccc12)N1CCCCCC1`, the viability in assay [1] was 109% (inactive); in assay [2] it was 83.7% (inactive); in assay [3] it was 104% (inactive); in assay [4] (setting [7]), 93.9%; in assay [4] (setting [8]), 104%. The differential viability (reversal) in assay [4] (H69AR cells + 2 uM doxorubicin) was 9.99% (inactive). In addition, the inhibition in assay [5] was -1.51% (inactive); in assay [6] it was -3.87% (inactive).

Take `Cn1c(=O)c2[nH]cnc2n(C)c1=O`: the viability in assay [1] was 101% (inactive); in assay [2], 107% (inactive); in assay [3] it was 97.4% (inactive); in assay [4] (setting [7]) it was 92.1%; in assay [4] (setting [8]), 97.4%. For the same compound, the differential viability (reversal) in assay [4] (H69AR cells + 2 uM doxorubicin) is 5.22% (inactive). Further, the inhibition was -1.3% (inactive) in assay [5] and -2.83% (inactive) in assay [6].

For `CN(Cc1ccc(-n2cccn2)cc1)C(=O)c1cnn2c1NC(c1ccco1)CC2C(F)(F)F` (stereo unspecified), the viability is 74% (inactive) in assay [1]; 82.3% (inactive) in assay [2]; 78.4% (inactive) in assay [3]; 85.8% in assay [4] (setting [7]); 78.4% in assay [4] (setting [8]). The differential viability (reversal) in assay [4] (H69AR cells + 2 uM doxorubicin) was -7.45% (inactive). Further, the results for the inhibition in assay [5] and in assay [6] were 2.88% (inactive) and -0.36% (inactive), respectively.

Regarding `CCCCSc1nnc([C@H](C)NC(=O)OC(C)(C)C)o1`, the viability in assay [1] is 97% (inactive); in assay [2], 102% (inactive); in assay [3], 90.3% (inactive); in assay [4] (setting [7]), 101%; in assay [4] (setting [8]) it was 90.3%. Moreover, in assay [4] (H69AR cells + 2 uM doxorubicin), the differential viability (reversal) is -10.7% (inactive). In addition, the inhibition is 0.14% (inactive) in assay [5] and 22.6% (inactive) in assay [6].
